# Sampled rows, rich in hits. Any-hit rate of the full collection: about 4.9%.
# APP 5'UTR act – activators of APP 5'UTR luciferase reporter, primary screen, SH-SY5Y cells; SH-SY5Y APP 5'UTR luciferase reporter, luminescence; zero percent = DMSO vehicle wells; activation, % at 2 µM; actives 1% (n = 190,000);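 active = activation above a set limit, based on mean plus 3 SD of controls, cut at about 140% in these data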
# STAT1 blocker – STAT1 signaling inhibitors, primary screen, cell-based, HTS, luciferase reporter; inhibition, % at 5.5 µM; AID 920, 2007; actives 0.35% (n = 200,000); NIH 3T3 STAT1-luciferase reporter, IFN-gamma, luminescence;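 active = inhibition above a set limit, the mean inhibition across all tested compounds plus 3 SD, cut at about 34% in these data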;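 also: 0% = IFN-gamma with DMSO and 100% = IFN-gamma with 300 µM nifuroxazide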
# STAT3 activator – IL-6 driven STAT3 reporter potentiators, primary screen, U3A cells, luciferase, luminescence, MLSCN library. IL-6 STAT3-luciferase reporter; 100% = signal with IL-6 EC80 alone. activation (% of control), % at 5.6 µM. actives 0.91% (n = 190,000). AID 871, 2007;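 active = activation above the screen-wide mean of compound activation plus 3 SD, cut at about 130% in these data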;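 also: 0% = background luminescence of wells with medium and substrate only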
#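 Material: STAT3-luciferase reporter U3A cells; Probe or stimulus: IL-6 (33 ng/mL); Incubation: compound pre-incubation 1 h before IL-6, then 6 h stimulation at 37 °C; Technique: luminescence from STAT3-driven luciferase reporter; Evaluation: % activation versus median of IL-6-stimulated wells; Controls: IL-6-only high control.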
# STAT1 activator – STAT1 signaling activators, primary screen, cell-based, HTS, luciferase reporter; activation (% of control), % at 5.5 µM; NIH 3T3 STAT1-luciferase reporter, IFN-gamma, luminescence; 100% = IFN-gamma alone, no compound; actives 2.6% (n = 200,000);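 active = activation above the screen-wide mean activation plus 3 SD, cut at about 130% in these data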;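 also: raw ratio to IFN-gamma control signal so 100% means no change and 0% no light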
# STAT3 blocker – IL-6 driven STAT3 reporter inhibitors, primary screen, U3A cells, luciferase, luminescence, MLSCN library. actives 0.89% (n = 190,000). IL-6 STAT3-luciferase reporter; host cell line lacks STAT1. inhibition, % at 5.5 µM;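 active = inhibition above the mean inhibition across all screened compounds plus 3 SD, cut at about 44% in these data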;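 also: 0% = DMSO only wells and 100% = 100 µM nifuroxazide control wells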
# NF-kB neuron act – activators of NF-kB expression in neurons, primary screen, cell-based, HTS | actives 1.6% (n = 190,000) | fold change at 12.5 µM | human neuronal cells, NF-kB reporter expression; hits give high values; in the data active = fold change above about 3.3
# An asterisk follows results filed as active; / = not tested or not shown.
SMILES,APP 5'UTR act,STAT1 blocker,STAT3 activator,STAT1 activator,STAT3 blocker,NF-kB neuron act
COc1cc(CC(=O)OCC(=O)Nc2ccc(S(=O)(=O)N3CCCC3)cc2)cc(OC)c1OC,18,-1,106,100,0,1.3
Cc1cccc(OCCN2C(=O)c3ccccc3C2=O)c1,18,-46,109,140*,-5,1.9
CN1CCN(C(=S)c2ccc(-c3cccc(Cl)c3Cl)o2)CC1,124,-50,114,144*,-11,2.6
Cc1cc(C)n2cc(CSc3ncn[nH]3)nc2n1,17,1,95,100,6,1
CNC(=S)Nc1ccc(-c2nc3ccc(C)cc3s2)cc1,172*,4,62,95,47*,/
CC(=O)Nc1ccc2nc(NC(=O)CCc3ccccc3)sc2c1,8,-37,103,134*,-1,1.1
CS(=O)(=O)c1cnc2c(S(=O)(=O)c3ccccc3)cnn2c1N,9,-1,105,100,-1,1
CC(=O)NNC(=O)CCn1nnc(-c2ccc(Cl)cc2)n1,1,0,107,99,-3,1.2
COc1cc(/C=C/C(=O)OCC(=O)Nc2cc(C(F)(F)F)ccc2N2CCOCC2)ccc1O,15,3,103,97,1,1.1
O=C1c2ccccc2C(=O)C1c1ccc(O)cc1,48,1,84,98,21,3.8*
O=c1c(Cl)c(N2CCN(c3ccc(F)cc3)CC2)cnn1-c1nc2ccccc2s1,91,-45,103,140*,0,1.5
O=C(CN(c1ccccc1)S(=O)(=O)c1ccccc1)N/N=C/c1ccco1,1,-2,106,102,-10,1.2
O=C(NNc1nc(N2CCOCC2)nc(N2CCOCC2)n1)Nc1ccc(Cl)cc1,17,-1,97,99,7,1.1
CC(C)c1ccc(NC(=O)c2cccnc2)cc1,103,-47,89,143*,15,2.7
O=C1NCCN(Cc2cccc(Oc3ccccc3)c2)C1CC(=O)N1CCCO1 (stereo not drawn),7,2,103,97,0,1.1
CC(C)(C)NC(=O)NC(=O)CSc1nnc(COc2ccccc2Cl)o1,3,-8,102,107,3,1.2
COc1ccc(NC(=O)c2ccccn2)cc1,80,27,34,84,77*,3.3*
O=S(=O)(NCCc1ccccc1)c1ccc(Cl)nc1,20,-5,104,104,-8,1.3
Cc1ccc(/C=N/NC(=S)N2CCOCC2)cc1,64,-35,113,131*,-13,1.6
C=CCN(C(=O)CNC(=O)c1cccs1)C(C(=O)NC1CCCCC1)c1cccnc1 (stereo not drawn),20,5,96,93,8,1
CC(=O)c1sc(NC(=O)c2ccccc2)nc1-c1ccccc1,101,-56,87,150*,17,4.9*
Cc1cccc(-c2noc(CSc3ccccc3)n2)c1,63,-49,105,145*,-1,2.8
c1ccc(CN=C2NN=C(c3cc4ccccc4o3)CS2)cc1,18,-12,102,111,2,1.4
S=C(N/N=C/c1ccc(Cl)cc1)N1CCOCC1,27,-36,98,132*,6,1.5
Cc1ccc(OCc2cnc(Cl)s2)c(C)c1,43,-45,95,137*,11,1.1
SMILES,APP 5'UTR act,STAT1 blocker,STAT3 activator,STAT1 activator,STAT3 blocker,NF-kB neuron act
O=[N+]([O-])c1ccc(N/N=C/c2ccccc2)c(F)c1,33,-50,104,145*,-10,2.3
CC1(C)Cc2c(sc3nc(-c4cccs4)n(N)c(=O)c23)CO1,52,-39,96,138*,11,1.2
NC(=O)Nc1ccc2c(c1)OCCO2,/,-6,104,106,-4,1.8
Cc1nc(N/N=C/c2ccccn2)sc1C,-5,80*,25,29,89*,1.1
Cc1csc(SCc2nnc(-c3ccc(Cl)cc3)o2)n1,95,-17,106,116,-11,3.7*
CSc1ccc(/C=C/C(=O)c2ccc(NC(=O)C(C)C)cc2)cc1,7,0,94,100,14,1.1
COc1ccc(-c2csc(NC(=O)COC(=O)C3=COCCO3)n2)cc1,45,-31,99,130*,2,1.2
O=C(NC1CCCCC1)C(c1ccc2ncccc2c1)N(Cc1ccc2c(c1)OCO2)C(=O)c1cccs1 (stereo not drawn),-14,36*,105,68,0,0.86
CN(C)c1ccc(C(=O)/C=C/c2ccccc2)cc1,140*,-41,93,138*,13,4.9*
Cc1cccc(-c2nsc(SCC(=O)N3CCCC3)n2)c1,87,-37,76,134*,31,3.9*
Cc1ccc(C(=O)NNC(=S)Nc2cccc3ccccc23)s1,150*,-9,134*,108,-43,2.4
O=C(CCSc1ccccc1)N1CCN(c2ccccc2)CC1,58,-33,111,131*,-10,2.5
COc1cc(/C=C\C(=O)NCc2ccc3c(c2)cc(C)n3C)cc(OC)c1OC,5,-3,101,103,-2,1
COc1ccc(OCC(=O)Nc2ccccc2O)cc1,65,13,96,88,11,5.5*
CCOC(=O)N1CCN(C(=O)CCCOc2ccccc2)CC1,81,-26,116,125,-17,2
Cc1cc(C(=O)N/N=C/c2cccc([N+](=O)[O-])c2)c(C)n1-c1ccccc1,36,-35,104,132*,-5,1.2
COc1cccc(C(=O)NC(=S)Nn2cnnc2)c1OC,18,-16,101,112,0,1.1
Nc1nc(-c2cccc(F)c2)cs1,18,-17,106,114,-4,3.4*
CCN1N=C(c2ccccc2)Cn2c1nc1ccccc12,20,2,119,98,-16,0.68
CCSc1nnc(NC(=O)/C=C/c2ccc3c(c2)OCO3)s1,-7,-6,92,105,11,1.4
Cc1ccnc(N2C(=O)CSC2c2ccc(Cl)cc2)c1 (stereo not drawn),9,10,98,93,0,1.4
O=C(NC1CCCCCC1)c1cc(-c2ccccn2)nc2ccccc12,-24,5,99,95,5,1.1
CCCCN1C=CC(=C2C(=O)c3ccccc3C2=O)C=C1,-58,95*,10,11,112*,0.41
CNc1oc(-c2ccc(Cl)cc2)nc1C#N,34,-35,92,132*,11,2.3
Cc1ccc(-c2nnc(Nc3ccccc3)o2)cc1,99,72*,20,34,101*,3.3
Cc1ccc(-c2csc(NC(=O)c3ccc(C)o3)n2)cc1,13,4,94,96,8,1.1
